Consider 17 compounds from ChEMBL document CHEMBL3244061, “Angiotensin II analogues. 12. Role of the aromatic ring of position 8 phenylalanine in pressor activity” (J Med Chem, 1979).

Peptide text beside a SMILES is read from it.

The species entered for one series is Rattus norvegicus. The series is described as follows: Inhibition of 70 pmol angiotensin-2-induced pressor activity in rat at 1400 pmol/min co-infused with angiotensin-2 measured after 30 mins. Format: functional.
Conditions: not given
A digest of the protocol: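 Antagonist and angiotensin II were coinjected at a 20:1 ratio (1400 pmol/70 pmol per minute) for 30 min. The percent reduction of the angiotensin II pressor effect was recorded. Recovery to one-half of the pretreatment level was followed after the infusion stopped.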
For `CC[C@H](C)[C@H](NC(=O)[C@H](Cc1ccc(O)cc1)NC(=O)[C@@H](NC(=O)[C@H](CCCNC(=N)N)NC(=O)CNC)C(C)C)C(=O)N[C@@H](Cc1cnc[nH]1)C(=O)N1CCC[C@H]1C(=O)N[C@@H](CC(C)C)C(=O)O` (HELM PEPTIDE1{[Sar].R.V.Y.I.H.P.L}$$$$V2.0), the “inhibition (INH)” value is on record as 67%.

The species entered for a further series is Rattus norvegicus. The series is described as follows: Inhibition of 3 to 12 pmol angiotensin-2-induced pressor activity in rat at 400 pmol measured after 30 mins. Format: functional.
Conditions: not given
The procedure, abridged:
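A single 400 pmol injection of antagonist was given. Pressor responses to single angiotensin II doses of 3, 6 and 12 pmol were then tracked. Duration (T1/2) was taken as the time for the responses to return to one-half of the pretreatment level.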
Consider `CC[C@H](C)[C@H](NC(=O)[C@H](Cc1ccc(O)cc1)NC(=O)[C@@H](NC(=O)[C@H](CCCNC(=N)N)NC(=O)CNC)C(C)C)C(=O)N[C@@H](Cc1cnc[nH]1)C(=O)N1CCC[C@H]1C(=O)N[C@@H](CC(C)C)C(=O)O` (HELM PEPTIDE1{[Sar].R.V.Y.I.H.P.L}$$$$V2.0), for which the “inhibition (INH)” value is listed as 50%.

The species named for another series is Rattus norvegicus. Put plainly: Induction of pressor activity in nephrectomized, pentolinium-treated rat model relative to angiotensin 2. Format: organism-based. The note with it: in vivo. A digest of the protocol: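 Pressor activity was measured in male rats that were nephrectomized, treated with pentolinium and anesthetized with pentobarbital. Peptides were dissolved in normal saline containing 0.1% polyvinylpyrrolidone and kept in siliconized glass. Molarities of all solutions, including the angiotensin II standard, were set from peptide content determined by amino acid analysis of hydrolysates. Activity was expressed relative to angiotensin II.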
Turning to H-NRVYVHPF-OH [ANGIOTENSIN AMIDE], the Activity is 100%.

In turn, `CC[C@H](C)[C@H](NC(=O)[C@H](Cc1ccc(O)cc1)NC(=O)[C@@H](NC(=O)[C@H](CCCNC(=N)N)NC(=O)[C@@H](N)CC(N)=O)C(C)C)C(=O)N[C@@H](Cc1cnc[nH]1)C(=O)N1CCC[C@H]1C(=O)N[C@@H](Cc1ccc(N)cc1)C(=O)O` (HELM PEPTIDE1{N.R.V.Y.I.H.P.[Nc1ccc(C[C@H](N[*:1])C(=O)O)cc1]}$$$$V2.0) registered an Activity of 52.5%.

In turn, `CC[C@H](C)[C@H](NC(=O)[C@H](Cc1ccc(O)cc1)NC(=O)[C@@H](NC(=O)[C@H](CCCNC(=N)N)NC(=O)[C@@H](N)CC(=O)O)C(C)C)C(=O)N[C@@H](Cc1c[nH]cn1)C(=O)N1CCC[C@H]1C(=O)N[C@@H](CC1CCCCC1)C(=O)O` yielded an Activity of 20%.

As for `CC[C@H](C)[C@H](NC(=O)[C@H](Cc1ccc(O)cc1)NC(=O)[C@@H](NC(=O)[C@H](CCCNC(=N)N)NC(=O)CNC)C(C)C)C(=O)N[C@@H](Cc1cnc[nH]1)C(=O)N1CCC[C@H]1C(=O)N[C@@H](CC(C)C)C(=O)O` (HELM PEPTIDE1{[Sar].R.V.Y.I.H.P.L}$$$$V2.0), the Activity was 2.5%.

`CC[C@H](C)[C@H](NC(=O)[C@H](Cc1ccc(O)c(Cc2ccccc2)c1)NC(=O)[C@@H](NC(=O)[C@H](CCCNC(=N)N)NC(=O)[C@@H](N)CC(N)=O)C(C)C)C(=O)N[C@@H](Cc1cnc[nH]1)C(=O)N1CCC[C@H]1C(=O)N[C@@H](Cc1ccc([N+](=O)[O-])cc1)C(=O)O` (HELM PEPTIDE1{N.R.V.[O=C([C@H](Cc1ccc(O)c(Cc2ccccc2)c1)N[*:1])[*:2]].I.H.P.[O=C(O)[C@H](Cc1ccc([N+](=O)[O-])cc1)N[*:1]]}$$$$V2.0) gave an Activity of 0.16%.

`CCCCC[C@H](NC(=O)[C@@H]1CCCN1C(=O)[C@H](Cc1cnc[nH]1)NC(=O)[C@@H](NC(=O)[C@H](Cc1ccc(O)cc1)NC(=O)[C@@H](NC(=O)[C@H](CCCNC(=N)N)NC(=O)[C@@H](N)CC(N)=O)C(C)C)[C@@H](C)CC)C(=O)O` (HELM PEPTIDE1{N.R.V.Y.I.H.P.[CCCCC[C@H](N[*:1])C(=O)O]}$$$$V2.0) returned an Activity of 11.5%.

Compound `CC[C@H](C)[C@H](NC(=O)[C@H](Cc1ccc(O)cc1)NC(=O)[C@@H](NC(=O)[C@H](CCCNC(=N)N)NC(=O)[C@@H](N)CC(N)=O)C(C)C)C(=O)N[C@@H](Cc1cnc[nH]1)C(=O)N1CCC[C@H]1C(=O)N[C@@H](Cc1ccc([N+](=O)[O-])cc1)C(=O)O` (HELM PEPTIDE1{N.R.V.Y.I.H.P.[O=C(O)[C@H](Cc1ccc([N+](=O)[O-])cc1)N[*:1]]}$$$$V2.0) returned an Activity of 15%.

`CC[C@H](C)[C@H](NC(=O)[C@H](Cc1ccc(O)cc1)NC(=O)[C@@H](NC(=O)[C@H](CCCNC(=N)N)NC(=O)[C@@H](N)CC(=O)O)C(C)C)C(=O)N[C@@H](Cc1c[nH]cn1)C(=O)N1CCC[C@H]1C(=O)N[C@@H](Cc1ccc(OC)cc1)C(=O)O` showed an Activity of 33%.

H-DRVYIHPV-OH came in with an Activity of 0.5%.

Regarding H-NRVYIHPL-OH, the Activity came out at 1.2%.

For `CC[C@H](C)[C@H](NC(=O)[C@H](Cc1ccc(O)cc1)NC(=O)[C@@H](NC(=O)[C@H](CCCNC(=N)N)NC(=O)[C@@H](N)CC(=O)O)C(C)C)C(=O)N[C@@H](Cc1c[nH]cn1)C(=O)N1CCC[C@H]1C(=O)N[C@@H](Cc1ccc(F)cc1)C(=O)O`, the Activity is 100%.

`CCCC[C@H](NC(=O)[C@@H]1CCCN1C(=O)[C@H](Cc1c[nH]cn1)NC(=O)[C@@H](NC(=O)[C@H](Cc1ccc(O)cc1)NC(=O)[C@@H](NC(=O)[C@H](CCCNC(=N)N)NC(=O)[C@@H](N)CC(=O)O)C(C)C)[C@@H](C)CC)C(=O)O` returned an Activity of 7.3%.

As to `CCCC[C@H](NC(=O)[C@@H]1CCCN1C(=O)[C@H](Cc1cnc[nH]1)NC(=O)[C@@H](NC(=O)[C@H](Cc1ccc(O)cc1)NC(=O)[C@@H](NC(=O)[C@H](CCCNC(=N)N)NC(=O)[C@@H](N)CC(N)=O)C(C)C)[C@@H](C)CC)C(=O)O` (HELM PEPTIDE1{N.R.V.Y.I.H.P.[Nle]}$$$$V2.0), the Activity worked out at 7.3%.

On to `CC[C@H](C)[C@H](NC(=O)[C@H](Cc1ccc(O)cc1)NC(=O)[C@@H](NC(=O)[C@@H](C)N)C(C)C)C(=O)N[C@@H](Cc1cnc[nH]1)C(=O)N1CCC[C@H]1C(=O)N[C@@H](CC(C)C)C(=O)O`, for which the Activity stood at 1.4%.

H-DRVYIHPY-OH yielded an Activity of 83%.

With `CC[C@H](C)[C@H](NC(=O)[C@H](Cc1ccc(O)cc1)NC(=O)[C@@H](NC(=O)[C@H](CCCNC(=N)N)NC(=O)[C@@H](N)CC(N)=O)C(C)C)C(=O)N[C@@H](Cc1cnc[nH]1)C(=O)N1CCC[C@H]1C(=O)NC1(C(=O)O)Cc2ccccc2C1` (HELM PEPTIDE1{N.R.V.Y.I.H.P.[O=C(O)C1(N[*:1])Cc2ccccc2C1]}$$$$V2.0), the Activity was 0.1%.

As for `CC[C@H](C)[C@H](NC(=O)[C@H](Cc1ccc(O)cc1)NC(=O)[C@@H](NC(=O)[C@H](CCCN=C(N)N)NC(=O)[C@@H](N)CC(=O)O)C(C)C)C(=O)N[C@@H](Cc1c[nH]cn1)C(=O)N1CCC[C@H]1C(=O)N[C@@H](Cc1ccc(Br)cc1)C(=O)O`, the Activity is reported as 50%.

Another series is filed under the species Rattus norvegicus. Put plainly: Inhibition of angiotensin-2-induced pressor activity in rat assessed as duration of action. Format: functional, organism-based.
Conditions: not given
A digest of the protocol: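 Antagonist was given to rats as a single 4000 pmol dose. Pressor responses to 20 pmol angiotensin II were then followed. Duration of action (T1/2) was taken as the time for the angiotensin II response to recover to one-half of its pretreatment level.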
As for `CC[C@H](C)[C@H](NC(=O)[C@H](Cc1ccc(O)cc1)NC(=O)[C@@H](NC(=O)[C@H](CCCNC(=N)N)NC(=O)CNC)C(C)C)C(=O)N[C@@H](Cc1cnc[nH]1)C(=O)N1CCC[C@H]1C(=O)N[C@@H](CC(C)C)C(=O)O` (HELM PEPTIDE1{[Sar].R.V.Y.I.H.P.L}$$$$V2.0), the T1/2 worked out at 45 min.
